Tests used:
[1] = biological target: T1, 5-hydroxytryptamine receptor 1A (Rattus norvegicus, UniProt P19327); assay: Binding affinity against native 5-HT1A-receptors from rat hippocampus using radioligand ([3H]8-hydroxy-2-(di-n-propylamino)-tetraline) binding assay; assay type: tissue-based
T1 sequence (P19327 whole entry): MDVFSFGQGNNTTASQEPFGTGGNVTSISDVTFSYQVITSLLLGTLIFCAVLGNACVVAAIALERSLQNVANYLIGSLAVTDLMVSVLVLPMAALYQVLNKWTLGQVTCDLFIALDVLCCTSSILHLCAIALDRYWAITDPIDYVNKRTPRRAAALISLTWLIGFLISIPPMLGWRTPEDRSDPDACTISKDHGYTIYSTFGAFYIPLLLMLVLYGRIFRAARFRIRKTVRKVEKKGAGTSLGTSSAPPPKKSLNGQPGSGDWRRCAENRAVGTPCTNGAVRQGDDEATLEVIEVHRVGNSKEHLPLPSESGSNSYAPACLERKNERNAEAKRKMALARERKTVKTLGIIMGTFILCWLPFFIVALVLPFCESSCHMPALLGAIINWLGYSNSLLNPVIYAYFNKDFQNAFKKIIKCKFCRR

[2] = biological target: T2, Adrenergic receptor alpha-2 (Rattus norvegicus, UniProt P22086+P19328+P22909); assay: Binding affinity against native Alpha-2 adrenergic receptor from rat cerebral cortex using radioligand ([3H]rauwolscine) binding assay; assay type: tissue-based
T2 sequence (P22086 whole entry): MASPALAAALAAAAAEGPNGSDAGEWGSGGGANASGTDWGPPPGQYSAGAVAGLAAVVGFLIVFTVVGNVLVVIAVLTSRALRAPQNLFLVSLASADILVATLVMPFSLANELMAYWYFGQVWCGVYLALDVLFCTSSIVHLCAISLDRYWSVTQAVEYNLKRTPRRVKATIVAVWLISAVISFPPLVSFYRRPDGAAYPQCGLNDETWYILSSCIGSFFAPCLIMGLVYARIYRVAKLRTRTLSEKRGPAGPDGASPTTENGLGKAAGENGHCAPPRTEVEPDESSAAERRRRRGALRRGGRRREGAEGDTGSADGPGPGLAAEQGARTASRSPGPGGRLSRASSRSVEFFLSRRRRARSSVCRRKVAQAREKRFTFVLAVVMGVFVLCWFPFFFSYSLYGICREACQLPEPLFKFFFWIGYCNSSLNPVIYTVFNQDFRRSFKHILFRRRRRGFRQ
T2 sequence (P19328 whole entry): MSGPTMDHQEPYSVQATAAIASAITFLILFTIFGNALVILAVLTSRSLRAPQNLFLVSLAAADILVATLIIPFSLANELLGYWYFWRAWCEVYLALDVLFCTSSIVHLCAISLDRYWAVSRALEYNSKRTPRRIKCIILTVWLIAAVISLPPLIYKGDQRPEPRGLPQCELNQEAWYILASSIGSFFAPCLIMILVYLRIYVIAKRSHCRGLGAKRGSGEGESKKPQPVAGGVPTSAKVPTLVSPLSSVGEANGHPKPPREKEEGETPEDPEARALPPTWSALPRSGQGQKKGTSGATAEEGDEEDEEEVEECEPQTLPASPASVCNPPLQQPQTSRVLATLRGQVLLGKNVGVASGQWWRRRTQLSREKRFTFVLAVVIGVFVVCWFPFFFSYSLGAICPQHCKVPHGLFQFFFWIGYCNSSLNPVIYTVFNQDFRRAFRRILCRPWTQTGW
T2 sequence (P22909 whole entry): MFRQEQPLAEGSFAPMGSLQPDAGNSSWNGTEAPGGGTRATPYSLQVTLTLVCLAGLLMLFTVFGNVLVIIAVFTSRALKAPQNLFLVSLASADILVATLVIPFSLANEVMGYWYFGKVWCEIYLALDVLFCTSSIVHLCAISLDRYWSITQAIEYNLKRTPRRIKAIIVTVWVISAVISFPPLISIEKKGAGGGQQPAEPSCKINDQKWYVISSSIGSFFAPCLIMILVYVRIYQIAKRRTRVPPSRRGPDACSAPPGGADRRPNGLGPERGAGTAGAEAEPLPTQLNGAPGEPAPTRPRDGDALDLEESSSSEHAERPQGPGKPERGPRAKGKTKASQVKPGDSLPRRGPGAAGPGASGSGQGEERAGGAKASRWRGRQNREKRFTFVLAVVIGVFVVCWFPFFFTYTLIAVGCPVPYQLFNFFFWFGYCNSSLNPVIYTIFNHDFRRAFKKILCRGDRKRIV

D(2) dopamine receptor = D(2) dopamine receptor (Rattus norvegicus, UniProt P61169); assay: Compound was tested for binding affinity against native Dopamine receptor D2 from rat striatum using radioligand [3H]-spiperone)
How it was run: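 Rat striatal membranes were prepared in Tris-HCl pH 7.4 with 10 µM pargyline, 0.1% ascorbic acid, 120 mM NaCl, 5 mM KCl, 2 mM CaCl2 and 1 mM MgCl2. Filtration and scintillation counting followed. Ki was obtained from the curve-fitted IC50 via Cheng-Prusoff; values are mean pKi ± SE.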

[3] = biological target: T3, Alpha-1B adrenergic receptor (Homo sapiens, UniProt P35368); assay: Compound was tested for binding affinity against […] Alpha-1B adrenergic receptor using radioligand ([3H]-prazosin) binding assay
T3 sequence (P35368 whole entry): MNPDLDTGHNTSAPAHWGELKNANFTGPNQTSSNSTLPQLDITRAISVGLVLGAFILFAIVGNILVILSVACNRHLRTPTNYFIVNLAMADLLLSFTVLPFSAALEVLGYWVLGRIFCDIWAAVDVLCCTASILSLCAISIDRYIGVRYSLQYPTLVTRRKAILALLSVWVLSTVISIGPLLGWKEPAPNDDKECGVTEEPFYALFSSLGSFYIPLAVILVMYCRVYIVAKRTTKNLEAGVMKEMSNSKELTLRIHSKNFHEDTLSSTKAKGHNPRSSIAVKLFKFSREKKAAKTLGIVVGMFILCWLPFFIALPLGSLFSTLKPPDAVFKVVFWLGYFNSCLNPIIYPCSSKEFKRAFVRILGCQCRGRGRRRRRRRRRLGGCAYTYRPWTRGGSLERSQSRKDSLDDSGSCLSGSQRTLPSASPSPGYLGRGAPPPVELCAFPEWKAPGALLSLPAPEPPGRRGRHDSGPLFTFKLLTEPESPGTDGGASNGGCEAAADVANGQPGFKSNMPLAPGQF
How it was run: (§1)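 Membranes (30 µg protein) came from CHO cells stably transfected with the human α1-adrenoceptor subtype gene. […] Nonspecific binding was defined with 10 µM phentolamine. Filtration on PEI-treated filters followed. Ki came from the fitted IC50 via Cheng-Prusoff.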

[4] = biological target: T4, Alpha-1D adrenergic receptor (Homo sapiens, UniProt P25100); assay: Compound was tested for binding affinity against human hippocampus Alpha-1D adrenergic receptor using radioligand ([3H]prazosin) binding assay; how it was run: as §1
T4 sequence (P25100 whole entry): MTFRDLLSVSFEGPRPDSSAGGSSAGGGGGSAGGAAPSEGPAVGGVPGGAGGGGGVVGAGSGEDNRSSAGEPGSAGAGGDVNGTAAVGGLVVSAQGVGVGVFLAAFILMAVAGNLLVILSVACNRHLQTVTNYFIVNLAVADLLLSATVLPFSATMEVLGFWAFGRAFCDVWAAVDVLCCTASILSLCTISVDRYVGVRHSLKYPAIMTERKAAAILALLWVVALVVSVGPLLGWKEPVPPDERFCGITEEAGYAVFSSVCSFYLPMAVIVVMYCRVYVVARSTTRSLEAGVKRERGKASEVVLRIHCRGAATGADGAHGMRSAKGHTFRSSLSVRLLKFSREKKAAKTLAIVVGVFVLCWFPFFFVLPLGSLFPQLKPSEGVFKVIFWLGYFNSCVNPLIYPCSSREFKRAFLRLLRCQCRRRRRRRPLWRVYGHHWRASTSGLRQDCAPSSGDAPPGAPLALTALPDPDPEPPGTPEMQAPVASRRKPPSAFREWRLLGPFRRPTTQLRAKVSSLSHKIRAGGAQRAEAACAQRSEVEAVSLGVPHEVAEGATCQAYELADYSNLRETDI

[5] = biological target: T5, Alpha-1A adrenergic receptor (Homo sapiens, UniProt P35348); assay: Compound was tested for binding affinity against human hippocampus Alpha-1A adrenergic receptor using radioligand ([3H]prazosin) binding assay; how it was run: as §1
T5 sequence (P35348 whole entry): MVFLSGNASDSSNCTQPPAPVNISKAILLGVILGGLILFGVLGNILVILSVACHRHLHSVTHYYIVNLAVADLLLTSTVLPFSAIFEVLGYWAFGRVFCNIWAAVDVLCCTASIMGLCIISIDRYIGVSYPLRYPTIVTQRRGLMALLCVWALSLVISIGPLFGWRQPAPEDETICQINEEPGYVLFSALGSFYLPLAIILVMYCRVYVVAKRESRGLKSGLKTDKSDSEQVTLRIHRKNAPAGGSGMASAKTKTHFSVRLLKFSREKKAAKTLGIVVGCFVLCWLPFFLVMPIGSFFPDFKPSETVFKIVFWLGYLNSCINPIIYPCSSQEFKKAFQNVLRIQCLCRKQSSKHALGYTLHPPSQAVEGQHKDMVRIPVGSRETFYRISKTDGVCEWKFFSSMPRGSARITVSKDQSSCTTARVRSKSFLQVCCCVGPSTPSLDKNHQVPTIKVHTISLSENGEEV

[6] = biological target: T6, Alpha-1A adrenergic receptor (Bos taurus, UniProt P18130); assay: Compound was tested for binding affinity against cloned Alpha-1A adrenergic receptor from bovine brain using radioligand ([3H]prazosin) binding assay
T6 sequence (P18130 whole entry): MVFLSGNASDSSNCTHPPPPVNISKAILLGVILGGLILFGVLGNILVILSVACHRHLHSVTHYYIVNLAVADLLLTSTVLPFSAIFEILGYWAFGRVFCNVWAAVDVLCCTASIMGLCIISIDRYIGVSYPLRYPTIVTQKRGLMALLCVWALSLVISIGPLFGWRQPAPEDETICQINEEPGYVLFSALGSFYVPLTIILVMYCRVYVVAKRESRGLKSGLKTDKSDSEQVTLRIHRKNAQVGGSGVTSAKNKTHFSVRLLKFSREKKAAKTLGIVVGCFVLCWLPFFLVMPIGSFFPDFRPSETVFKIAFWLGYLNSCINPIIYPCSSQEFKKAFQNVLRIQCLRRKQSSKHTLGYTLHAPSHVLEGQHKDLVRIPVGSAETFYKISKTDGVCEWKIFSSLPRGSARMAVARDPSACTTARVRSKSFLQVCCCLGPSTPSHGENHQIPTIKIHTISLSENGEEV

Sequence of D(2) dopamine receptor (P61169 whole entry): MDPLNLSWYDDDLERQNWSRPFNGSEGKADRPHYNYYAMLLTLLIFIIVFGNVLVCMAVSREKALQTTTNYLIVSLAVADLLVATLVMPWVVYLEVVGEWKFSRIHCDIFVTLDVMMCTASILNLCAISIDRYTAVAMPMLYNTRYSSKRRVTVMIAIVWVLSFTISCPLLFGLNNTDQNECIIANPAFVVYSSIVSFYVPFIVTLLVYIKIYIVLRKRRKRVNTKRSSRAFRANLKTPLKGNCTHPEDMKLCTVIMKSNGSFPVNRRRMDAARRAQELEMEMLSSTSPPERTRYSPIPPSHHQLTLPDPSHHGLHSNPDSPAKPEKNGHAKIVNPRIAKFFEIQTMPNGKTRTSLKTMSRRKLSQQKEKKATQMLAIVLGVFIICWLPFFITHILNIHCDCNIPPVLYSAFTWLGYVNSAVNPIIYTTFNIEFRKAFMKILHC

Compound	Ki [1]	Log Ki [2]	Ki (D(2) dopamine receptor)	Ki [3]	Ki [4]	Ki [5]	Ki [6]
COc1cc2nc(N3CCN(C(=O)c4ccco4)[C@H]4CCCC[C@H]43)nc(N)c2cc1OC [CYCLAZOSIN]	6170 nM	-5.86	> 10000 nM	–	–	–	–
COc1cc2nc(N3CCN(C(=O)c4ccco4)[C@@H]4CCCC[C@@H]43)nc(N)c2cc1OC	12900 nM	-6.13	8320 nM	0.135 nM	3.24 nM	12.3 nM	–
O=C(CCCN1CCC2(CC1)C(=O)NCN2c1ccccc1)c1ccc(F)cc1 [SPIPERONE]	25.1 nM	–	–	–	–	–	13.5 nM
COc1cc2nc(N3CCN(C(=O)c4ccco4)C4CCCCC43)nc(N)c2cc1OC (racemic)	6920 nM	-6.17	> 10000 nM	–	–	–	–
COc1cc2nc(N3CCN(C(=O)c4ccco4)CC3)nc(N)c2cc1OC [PRAZOSIN]	2340 nM	–	> 10000 nM	–	–	–	–

— ChEMBL document CHEMBL1129400 (J Med Chem, 1996)
